Data taken from ChEMBL document CHEMBL1132106, “Synthesis, biological activity, and conformational analysis of four seco-D-15,19-bisnor-1alpha,25-dihydroxyvitamin D analogues, diastereomeric at C17 and C20” (1999).

How the values were obtained:
HL-60 = experiment: In vitro induction of cell differentiation in HL-60 cells relative to 1,25(OH)2D3 (100); format: functional, Homo sapiens
Outline: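 HL-60 cells seeded at 4×10^4 cells/mL in RPMI 1640 with 20% FCS and gentamycin, 37 °C, 5% CO2. Compounds added in ethanol (final <0.2%) one day later, then cultured 4 days. Differentiation read as NBT reduction: 1×10^6 cells/mL mixed with PMA (200 ng/mL) and NBT ([…]), 30 min at 37 °C. Formazan-positive cells counted by hemacytometer.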

Mus musculus [1] = experiment: Hypercalcemic effect by daily sc injection of compound was measured as serum calcium concentration in vitamin D-replete normal NMRI mice relative to 1,25(OH)2D3 (100); format: functional
Outline: (§1)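 Vitamin D-replete normal NMRI mice given compound or solvent by daily subcutaneous injection for 7 consecutive days. Serum calcium concentration used as the read-out.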

[2] = molecular target: T1, Vitamin D3 receptor (Sus scrofa) (UniProt A3RGC1); experiment: Binding affinity for porcine intestinal Vitamin D3 receptor (VDR) relative to 1,25(OH)2D3 (100)
T1 sequence (whole entry): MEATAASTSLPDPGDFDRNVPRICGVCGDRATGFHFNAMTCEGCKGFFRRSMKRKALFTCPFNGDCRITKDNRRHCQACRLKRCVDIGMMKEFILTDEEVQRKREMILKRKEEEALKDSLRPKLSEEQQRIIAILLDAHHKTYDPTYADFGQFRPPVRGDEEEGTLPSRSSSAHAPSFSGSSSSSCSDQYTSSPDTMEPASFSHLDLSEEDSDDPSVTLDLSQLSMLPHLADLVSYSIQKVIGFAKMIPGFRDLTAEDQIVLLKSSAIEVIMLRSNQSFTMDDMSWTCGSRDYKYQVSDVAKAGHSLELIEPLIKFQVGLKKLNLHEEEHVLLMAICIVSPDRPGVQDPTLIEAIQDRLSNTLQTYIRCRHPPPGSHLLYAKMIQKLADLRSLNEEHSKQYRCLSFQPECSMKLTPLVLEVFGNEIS
Outline: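 Competition with [3H]1,25(OH)2D3 for receptor in high-speed supernatant of normal pig intestinal mucosa homogenate. Incubated 20 h at 4 °C, then dextran-coated charcoal phase separation. Relative affinity from the concentration displacing 50% of tracer, referenced to 1,25(OH)2D3 at 100%.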

[3] = molecular target: T2, Vitamin D-binding protein (Homo sapiens) (UniProt P02774); experiment: Binding affinity for human vitamin D binding protein (hDBP) relative to 1,25(OH)2D3 (100)
T2 sequence (whole entry): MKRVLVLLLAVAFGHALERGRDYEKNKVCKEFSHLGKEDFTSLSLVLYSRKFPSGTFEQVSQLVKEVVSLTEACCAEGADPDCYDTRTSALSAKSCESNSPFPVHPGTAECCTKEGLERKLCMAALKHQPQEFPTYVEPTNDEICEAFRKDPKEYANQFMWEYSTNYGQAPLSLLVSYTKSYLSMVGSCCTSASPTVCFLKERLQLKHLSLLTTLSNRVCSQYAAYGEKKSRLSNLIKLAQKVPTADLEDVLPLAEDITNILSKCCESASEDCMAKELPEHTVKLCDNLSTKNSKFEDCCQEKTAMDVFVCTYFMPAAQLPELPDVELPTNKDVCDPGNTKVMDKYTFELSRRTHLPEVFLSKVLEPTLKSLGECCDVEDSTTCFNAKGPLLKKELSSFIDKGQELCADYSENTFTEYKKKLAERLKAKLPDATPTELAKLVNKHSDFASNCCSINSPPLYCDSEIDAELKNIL
Outline: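 Competition with [3H]1,25(OH)2D3 for human serum DBP (0.18 μM), purified by affinity chromatography. Ligands added in 5 μL ethanol. Incubated 3 h at 4 °C in 0.01 M Tris-HCl with 0.154 M NaCl, pH 7.4. Bound and free separated with cold dextran-coated charcoal. Activity expressed relative to 1,25(OH)2D3 set at 100.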

[4] = molecular target: T3, Vitamin D-binding protein (Rattus norvegicus) (UniProt P04276); experiment: Binding affinity for rat vitamin D binding protein (DBP) relative to 1,25(OH)2D3 (100)
T3 sequence (whole entry): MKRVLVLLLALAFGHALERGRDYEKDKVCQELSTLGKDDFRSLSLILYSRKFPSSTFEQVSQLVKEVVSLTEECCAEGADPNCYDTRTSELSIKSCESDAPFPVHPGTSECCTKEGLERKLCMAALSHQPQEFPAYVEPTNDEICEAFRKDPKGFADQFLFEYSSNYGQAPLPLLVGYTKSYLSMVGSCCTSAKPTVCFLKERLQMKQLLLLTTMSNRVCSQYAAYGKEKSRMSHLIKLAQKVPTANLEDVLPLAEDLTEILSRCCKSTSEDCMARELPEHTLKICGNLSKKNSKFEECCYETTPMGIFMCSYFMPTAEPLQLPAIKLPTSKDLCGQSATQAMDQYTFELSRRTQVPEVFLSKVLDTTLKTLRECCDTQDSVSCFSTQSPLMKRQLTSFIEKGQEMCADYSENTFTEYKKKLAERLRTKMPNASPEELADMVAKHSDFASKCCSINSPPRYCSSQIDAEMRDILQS

Gallus gallus = experiment: In Vivo evaluation for the calcemic activity in vitamin D-replete normal in ICA chick; format: functional
Keratinocyte cell line [5] = experiment: Inhibition of human skin keratinocyte proliferation relative to 1,25(OH)2D3 (100); format: functional
Outline: (§2)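 Human foreskin keratinocytes isolated by overnight Dispase digestion and grown in serum-free keratinocyte medium with pituitary extract and EGF. Seeded at 5×10^3 cells/well in medium without insulin. After 1 day, serial dilutions added in ethanol (<0.2% final) for 72 h. Then [3H]thymidine 1 μCi/well for 2 h and incorporation counted.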

MCF7 [6] = experiment: Antiproliferative activity on MCF-7 cells relative to 1,25(OH)2D3 (100); format: functional, Homo sapiens
Outline: (§3)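 MCF-7 cells grown in DMEM/F12 with 10% heat-inactivated FCS, glutamine, penicillin and streptomycin, 37 °C, 5% CO2. Seeded at 5×10^3 cells/well. Compounds added after 24 h and incubated 72 h. Then 1 μCi [3H]thymidine per well for 4 h, cells harvested and radioactivity counted. Triplicate cultures. Activity expressed relative to 1,25(OH)2D3 set at 100.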

Keratinocyte cell line [7] = experiment: In vitro proliferative activity on keratinocyte cells; format: functional, Homo sapiens; outline: as §2
MCF7 [8] = experiment: In vitro cell proliferative activity on MCF-7 cells; format: functional, Homo sapiens; outline: as §3
Mus musculus [9] = experiment: In Vivo evaluation for the calcemic activity in vitamin D-replete normal in NMRI mice; format: functional; outline: as §1
[10] = molecular target: T3, Vitamin D-binding protein (Rattus norvegicus); experiment: Binding affinity for rat Vitamin D binding protein

SMILES	Relative activity (HL-60)	Hypercalcemic activity relative to 1,25(OH)2D3 (=100) (Mus musculus [1])	Relative binding affinity [2]	Relative binding affinity [3]	Relative binding affinity [4]	ICA (Gallus gallus)	Relative activity (Keratinocyte cell line [5])	Relative activity (MCF7 [6])	other results
C[C@H](CCCC(C)(C)O)[C@H]1CC[C@H]2/C(=C/C=C3C[C@@H](O)C[C@H](O)C3)CCC[C@]12C	90	0.3	30	48					
C=C1/C(=C\C=C2/CCC[C@]3(C)[C@@H]([C@@H](C)[C@H](C)CCC(C)(C)O)CC[C@@H]23)C[C@@H](O)C[C@@H]1O	11900		2000		0.25	50			
C[C@@H](CCCC(C)(C)O)[C@H](C)[C@@]1(C)CCC/C(=C\C=C2C[C@@H](O)C[C@H](O)C2)C1	70	25	9	0			85	90	
C=C1/C(=C\C=C2/CCC[C@]3(C)[C@@H]([C@H](C)OCCC(C)(C)O)CC[C@@H]23)C[C@@H](O)C[C@@H]1O [MAXACALCITOL]	197	0.3	18	0					
C=C1/C(=C\C=C2/CCC[C@]3(C)[C@@H]([C@H](C)[C@H](C)CCC(C)(C)O)CC[C@@H]23)C[C@@H](O)C[C@@H]1O	1.3		1.7		0.45	25			
C[C@H](CCCC(C)(C)O)[C@@H](C)[C@@]1(C)CCC/C(=C\C=C2C[C@@H](O)C[C@H](O)C2)C1	1000	13	45	3			5000	2000	
C=C1/C(=C\C=C2/CCC[C@]3(C)[C@@H]([C@@H](C)[C@@H](C)CCC(C)(C)O)CC[C@@H]23)C[C@@H](O)C[C@@H]1O	8		1		0.25	0.1			
C=C1/C(=C\C=C2/CCC[C@]3(C)[C@@H]([C@H](C)CCCC(C)(C)O)CC[C@@H]23)C[C@@H](O)C[C@@H]1O [CALCITRIOL]						100			Activity (HL-60): 100; Activity (Keratinocyte cell line [7]): 100; Activity (MCF7 [8]): 100; Ca2+ serum (Mus musculus [9]): 100; Binding affinity [2]: 100; Binding affinity [10]: 100; Binding affinity [3]: 100
C[C@H]([C@@H](C)CCCC(C)(C)O)[C@@]1(C)CCC/C(=C\C=C2C[C@@H](O)C[C@H](O)C2)C1	10	0.25	10	0			80	40	
C[C@H](CCCC(C)(C)O)[C@H](C)[C@@]1(C)CCC/C(=C\C=C2C[C@@H](O)C[C@H](O)C2)C1	75	0.25	8	0			60	75	
C=C1/C(=C\C=C2/CCC[C@]3(C)[C@@H]([C@@H](C)CCCC(C)(C)O)CC[C@@H]23)C[C@@H](O)C[C@@H]1O	3000	800	88	0.2					
C=C1/C(=C\C=C2/CCC[C@]3(C)[C@@H]([C@H](C)[C@@H](C)CCC(C)(C)O)CC[C@@H]23)C[C@@H](O)C[C@@H]1O	100		33		67	50			
C=C1/C(=C/C=C2/CCC[C@]3(C)C([C@H](C)CC#CC(C)(C)O)=CC[C@@H]23)C[C@@H](O)C[C@@H]1O	950	8	85	0					
